# High-throughput results: PubChem, The Scripps Research Institute Molecular Screening Center
# HTRA1 inhibitor = HTRA1 (human) protease inhibition; Q92743; recombinant HTRA1, FP-rhodamine activity-based probe, fluorescence polarization; inhibition, % at 5.96 µM; 340,000 tested, 0.5% active; AID 504803; in the data active = inhibition above about 36%;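 note: 0% = enzyme with DMSO and 100% = wells lacking enzyme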
# TCR-CD3 inh = blocks the human TCR-CD3 interaction; inhibition, % at 9.4 µM; 360,000 tested, 0.37% active; TAMRA-labeled TCR probe fluorescence, biochemical; in the data active = inhibition above about 19%;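 note: recombinant mutant TCR 2C K166C tagged with TAMRA read by polarization; 0% = receptor in buffer alone and 100% = receptor with positive control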
# PRMT1 FP inh = blocks human protein arginine methyltransferase 1; Q99873; recombinant PRMT1, activity-based probe fluorescence polarization; inhibition, % at 2.79 µM; 370,000 tested, 1.3% active; AID 652257;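 active = inhibition above about 21% made by adding two undisclosed values, limit read from the data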
# PAD4 inh = blocks human protein arginine deiminase 4; Q9UM07; 330,000 tested, 0.41% active; inhibition, % at 6.36 µM; recombinant PAD4, RCA probe fluorescence polarization; AID 485272;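 active = percent inhibition above a cutoff equal to the mean of all tested compounds plus 3 SD, cut at about 15% in these data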;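 note: 0% = PAD4 with RCA probe and DMSO and 100% = probe without PAD4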
# Target sequence (Q9UM07 whole entry, looked up): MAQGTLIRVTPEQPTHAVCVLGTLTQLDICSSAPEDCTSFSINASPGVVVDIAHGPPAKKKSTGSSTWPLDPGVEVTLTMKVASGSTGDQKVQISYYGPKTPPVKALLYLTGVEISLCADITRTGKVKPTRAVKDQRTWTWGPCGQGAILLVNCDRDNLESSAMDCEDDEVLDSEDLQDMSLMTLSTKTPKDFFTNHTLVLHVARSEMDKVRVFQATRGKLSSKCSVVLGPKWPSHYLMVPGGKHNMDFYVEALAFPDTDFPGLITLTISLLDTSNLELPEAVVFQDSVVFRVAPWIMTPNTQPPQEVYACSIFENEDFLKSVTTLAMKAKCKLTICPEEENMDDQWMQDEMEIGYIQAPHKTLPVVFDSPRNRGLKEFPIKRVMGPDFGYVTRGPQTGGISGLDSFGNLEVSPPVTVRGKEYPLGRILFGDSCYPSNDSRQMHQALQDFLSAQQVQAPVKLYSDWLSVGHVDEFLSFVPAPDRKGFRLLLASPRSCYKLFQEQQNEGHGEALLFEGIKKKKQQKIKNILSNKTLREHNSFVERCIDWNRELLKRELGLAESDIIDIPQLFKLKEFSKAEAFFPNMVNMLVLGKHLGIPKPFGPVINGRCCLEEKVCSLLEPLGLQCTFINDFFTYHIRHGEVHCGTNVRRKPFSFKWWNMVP
# mABHD4 FP = inhibitors of mouse ABHD4; Q8VD66; purified mABHD4, FP-Rh probe fluorescence polarization; inhibition, % at 8.92 µM; 370,000 tested, 0.54% active;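 active = inhibition exceeding the mean over every tested compound plus 3 SD, cut at about 30% in these data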;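 note: 0% = plate median of compound wells and 100% = S159A mutant with DMSO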
#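 Assay system: wild-type mouse ABHD4 protein; compound: single nominal dose of 8.92 µM, 0.89% DMSO final; schedule: 45 min + 60 min at 25 °C; measured by: FP readout, ex 525 nm / em 598 nm; evaluation: % inhibition of FP-Rh probe binding versus controls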
# SIAE primary = human SIAE inhibition, primary screen; AID 1053197; Q9HAT2; SIAE FP-Rh probe binding, fluorescence polarization; inhibition, % at 9.66 µM; 370,000 tested, 0.69% active;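 active = inhibition above a cutoff: mean of compounds within the control limits plus 3 SD of those, cut at about 17% in these data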;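 note: 0% = plate median of compound wells and 100% = probe without SIAE protein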
# PRMT1 inh conf = PRMT1 (human) inhibition, FP confirmation; AID 687036; 3,300 tested, 42% active; shares compounds with PRMT1 FP inh; inhibition, % at 2.79 µM; recombinant His-PRMT1, activity-based probe fluorescence polarization;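 active = mean inhibition across replicates above the hit cutoff derived for the earlier primary screen, cut at about 22% in these data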
# * hit, by the source's call; nt = no result shown. The list is not random: actives were taken first. Their share in the collection is about 2.9%.
SMILES,HTRA1 inhibitor,TCR-CD3 inh,PRMT1 FP inh,PAD4 inh,mABHD4 FP,SIAE primary,PRMT1 inh conf
COc1ccc(NC(=O)CSc2nnnn2C2CC2)cc1S(=O)(=O)N1CCOCC1,12.6,6.6,38.0*,5.5,4.9,8.8,-1.9
O=C(/C=C(\Nc1ccc(Br)c(F)c1)c1ccccc1)c1ccccc1,nt,5.7,-1.1,nt,-1.3,0.5,nt
O=S(=O)(Nc1cc(Sc2ncn[nH]2)c(O)c2ccccc12)c1ccccc1,nt,2.3,64.3*,nt,20.8,8.8,110.6*
CC(=S)/C=C1\Sc2ccccc2N1C,-1.7,-5.4,39.3*,-3.5,-12.8,0.9,17.1
Cc1ccc(S(=O)(=O)NCCSCc2ccco2)cc1,0.4,0.3,1.9,-1.8,4.2,6.7,nt
S=c1[nH]nc(-c2cc(-c3ccccc3)n[nH]2)n1/N=C/c1ccccc1,-0.9,-1.6,3.4,1.7,-6.7,5.2,nt
Nc1cc2ccccc2cc1NS(=O)(=O)N1CCCCC1,nt,1.0,4.5,nt,11.5,8.3,nt
COc1ccc(-n2c(C)ccc2-c2ccccc2)cn1,4.7,-8.7,56.0*,-7.5,-1.6,-1.6,14.2
Cc1ccc(-c2nc3ncccn3c2Nc2ccccc2C)o1,-1.9,3.1,42.1*,2.1,8.0,16.2,12.7
O=c1c2cc(N3CCOCC3)ccc2[nH]c(=S)n1Cc1ccco1,14.2,0.3,32.2*,-2.4,17.0,6.5,65.3*
CCOC(=O)c1sc(NC(=O)C(C)C)c(C#N)c1C,2.1,-4.2,29.1*,-0.8,0.5,2.1,2.2
COc1ccc(/C=C2\CC3(OC(=O)c4ccccc4)CCCN2C3)cc1 (centres undefined),nt,nt,-1.7,nt,2.6,-2.4,nt
Cc1cc2nc(-c3ccco3)c(Cc3ccccc3C(F)(F)F)n2c(C)c1Br,nt,-4.7,35.7*,nt,16.4,-6.5,17.0
COc1cccc(/C=N/n2c(COc3ccccc3)n[nH]c2=S)c1OC,-5.3,-9.6,26.8*,-1.8,-15.4,4.2,7.9
CCC[C@H]1[C@@H](NCc2cccs2)CC[C@@]23CCCN2C(=O)CCC[C@@H]13,nt,nt,-7.4,nt,-0.2,4.7,nt
CCN(CC)C(=O)CSc1nnc(-c2ccc(C(C)(C)C)cc2)n1Cc1ccco1,nt,nt,-2.0,nt,-0.4,-4.4,nt
COc1ccc(S(=O)(=O)N(C(=O)C(C)C)c2ccc3oc(=O)sc3c2)cc1,20.9,-9.3,68.2*,14.0,-27.2,-41.2,38.6*
Cc1ccccc1Nc1n[nH]c(=S)s1,7.5,4.6,36.3*,nt,-2.6,4.2,5.7
CCCC1S/C(=N/N=C/c2ccco2)NC1=O (centres undefined),-2.1,-3.6,-1.6,-1.6,3.1,-3.4,nt
CCOC(=O)c1c(-c2ccc(C)o2)csc1NC(=O)CSc1nnnn1-c1ccccc1,-32.4,-6.9,72.6*,-0.2,-13.7,-6.3,3.9
O=C1CSc2ccc(C(=O)O)cc2N1,-2.5,4.0,0.2,-2.7,5.6,-0.9,nt
Nc1c(C(=O)N2CCCCC2)sc2nc3c(cc12)CCCC3,1.5,4.0,-1.2,0.2,5.3,7.2,nt
C[C@H](CO)N1C[C@H](C)[C@@H](CN(C)S(=O)(=O)c2cccs2)Oc2ccc(NC(=O)Nc3ccccc3)cc2C1=O,-21.8,-3.8,-1.9,-0.4,-12.7,-25.6,nt
CCOc1cccc(C(=O)Nc2ccc(N(CC)CC)cc2)c1,4.1,0.4,4.3,-4.2,-1.0,7.3,nt
O=C(NC1CCCCC1)C(c1cccc2ccccc12)n1c(=O)c(-c2ccco2)nc2ccccc21 (centres undefined),nt,-3.7,29.4*,nt,-1.2,-7.9,19.1
O=c1cc(-c2ccccc2)nc2cc(-c3ccc(Br)cc3)[nH]n12,-2.6,-5.1,0.1,-4.3,-0.9,3.4,nt
COc1cc2c(cc1OC)CN(C(=O)CSc1ccccc1C)CC2,5.2,0.7,32.5*,-7.1,0.9,-0.4,15.9
CC(=Nc1ccc(Br)cc1)c1sc2ccccc2c1O,-6.6,4.2,28.4*,5.4,-5.7,-3.5,11.3
CN1OC[C@@H]2CN(C(=O)c3ccc([N+](=O)[O-])cc3)[C@H](c3ccccc3Br)C[C@@H]21,nt,-1.7,1.1,nt,-10.2,3.1,nt
